Laboratory results taken from publication PMC8800165 (Antiviral Research, 2022).
Several values for one entry are separate records, joined by “and”; a condition that tells them apart may be missing. Equal values may be shown once. Read-outs that look alike come from different tables or passages of the source.

Assays:
SARS-CoV-2 RdRp [1] = molecular target: T1, SARS-CoV-2 RdRp (Severe acute respiratory syndrome coronavirus 2, UniProt P0DTD1); conditions: for inhibition ratio against SARS-CoV-2 RdRp: 10 μM, library screen; for TI (CC50/EC50): CC50 HEK293T / RdRp EC50
LLC-MK2 cells = experiment: toxicity after incubation for 5 days in LLC-MK2 cells; format: cell-based; conditions: read-out: Toxicity CC50 LLC-MK2
HCoV-OC43 = experiment: anti-coronavirus CPE inhibition assay; format: cell-based; conditions: read-out: EC50 HCoV-OC43 (CPE inhibition)
Summary of the method: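 HCT-8 cells (DMEM, 10% heat-inactivated FBS) seeded at 2 × 10^4/well for 24 h. Infected with HCoV-OC43 strain VR-1558 at MOI 0.1 in 2% FBS medium; two-fold serial dilutions of test compound (0.195–50 μM) added 1 h post-infection. Incubated 5 days at 33 °C, then MTS 3 h at 37 °C, A490. Means ± SD, three independent experiments.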

SARS-CoV-2 RdRp [2] = molecular target: T1, SARS-CoV-2 RdRp; experiment: CoV-Gluc plus- and minus-strand RNA by real-time qRT-PCR; format: cell-based; conditions: HEK293T, 2 μM or 10 μM, 24 h
[3] = molecular target: SARS-CoV-2 RdRp in the presence of nsp14 and nsp10 (Severe acute respiratory syndrome coronavirus 2, UniProt P0DTD1); experiment: cell-based CoV-RdRp-Gluc system with nsp10/nsp14 proofreading function; conditions: EC50 with nsp14/nsp10 over EC50 without
HEK293T cells = experiment: cell toxicity assay, CCK-8 kit; format: cell-based; conditions: HEK293T, 24 h, CCK-8
Summary of the method: (§1)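 HEK293T cells (DMEM, 10% FBS) seeded one day before treatment. Test compound added in […] for 24 h. CCK-8 (WST-8) reagent then added for 60 min at 37 °C, 5% CO2, and A450 read. CC50 derived from viability relative to DMSO-treated cells.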

HCoV-NL63 = experiment: anti-coronavirus CPE inhibition assay; format: cell-based; conditions: read-out: EC50 HCoV-NL63 (CPE inhibition); LLC-MK2, MOI 0.01, 5 days, MTS
Summary of the method: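 LLC-MK2 cells (DMEM, 10% heat-inactivated FBS) seeded at 2 × 10^4/well for 24 h. Infected with HCoV-NL63 strain Amsterdam I at MOI 0.01 in 2% FBS medium; test compound in two-fold dilutions (0.195–50 μM) given 1 h post-infection. Incubated 5 days at 33 °C; MTS 3 h at 37 °C, A490. Means ± SD, three independent experiments.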

HCT-8 cells = experiment: toxicity after incubation for 5 days in HCT-8 cells; format: cell-based; conditions: read-out: Toxicity CC50 HCT-8; incubation for 5 days
SARS-CoV-2 RdRp [4] = molecular target: T1, SARS-CoV-2 RdRp; experiment: Bio layer interferometry binding assay; conditions: data not shown
[5] = cell toxicity assay, CCK-8 kit; format: cell-based; conditions: human, HEK293T cells
Summary of the method: as §1

[6] = toxicity after incubation for 5 days in HCT-8 cells; format: cell-based; conditions: human, HCT-8 cells
[7] = Betacoronavirus 1, OC43, HCT-8, 120 h

Compound | inhibition ratio against SARS-CoV-2 RdRp (SARS-CoV-2 RdRp [1]) | TI (CC50/EC50) (SARS-CoV-2 RdRp [1]) | CC50 (LLC-MK2 cells) [µM] | EC50 (HCoV-OC43; HCT-8, MOI 0.1, 5 days, MTS) [µM] | levels of plus-strand and minus-strand Gluc RNA (SARS-CoV-2 RdRp [2]) | Ratio (12 + 14/12) [3] | CC50 (HEK293T cells) [µM] | EC50 (HCoV-NL63) [µM] | CC50 (HCT-8 cells) [µM] | binding activity upon SARS-CoV-2 RdRp (SARS-CoV-2 RdRp [4]) | EC50 (HCoV-OC43; [7]) [µM] | CC50 at 24 h [5] [µM] | CC50 at 5 days [6] [µM]
Nc1ncnc2c1c(I)cn2[C@@H]1O[C@H](CO)[C@@H](O)[C@H]1O [5-Iodotubercidin] | 85.69% and > 75% | 79.28 | 45.6 ± 5.15 | 1.56 | even better than the Remdesivir | 1.89 | 59.5 | 3.62 | 46.9 ± 2.37 | did not detect the binding activity |  |  | 
Nc1nc2c(ncn2[C@H]2C[C@H](O)[C@@H](CO)O2)c(=S)[nH]1 [6-Thio-dG, 6-Thio-20-Deoxyguanosine] | 75.19% and > 75% |  | 68 ± 7.03 | 6.5 |  | 8.04 | > 100 | 9.53 | 63 ± 3.52 |  |  |  | 
Nc1nc(F)nc2c1ncn2[C@@H]1O[C@H](COP(=O)(O)O)[C@@H](O)[C@@H]1O [Fludarabine Phosphate] | 89.78% and > 75% | 70.15 |  |  |  | 7.19 |  |  |  |  | 3.11 | 65.2 | 37.5 ± 1.62
Nc1nc(F)nc2c1ncn2[C@@H]1O[C@H](CO)[C@@H](O)[C@@H]1O [Fludarabine] | 88.71% and > 75% | 50.58 |  |  |  | 11.53 |  |  |  |  | 4.56 | 53.6 | 40.4 ± 8.16
CCC(CC)COC(=O)[C@H](C)N[P@](=O)(OC[C@H]1O[C@@](C#N)(c2ccc3c(N)ncnn23)[C@H](O)[C@@H]1O)Oc1ccccc1 [Remdesivir] |  | >93.46 |  |  |  |  |  |  |  |  |  | > 100 | 
